This passage reports IC50 results from ChEMBL document CHEMBL4613270, “Structure-Activity Relationship Study Enables the Discovery of a Novel Berberine Analogue as the RXRα Activator to Inhibit Colon Cancer” (J Med Chem, 2020).

Each structure is given as a SMILES string. Some results are limits rather than exact numbers.

This test has as its system KM12C. Nature of the test: Inhibition of cell proliferation of human KM12C cells incubated for 15 hrs by MTT assay. The format is functional, cell-based. An outline of the steps:
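Cells plated at 1×10⁴ per well, incubated overnight at 37 °C, then exposed to a concentration series for 15 h. MTT (5 mg/mL stock) added for 4 h at 37 °C. Formazan dissolved in DMSO and absorbance read at 570 nm. IC50 derived from the dose-response curve.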
(Tetrazolium dyes change colour on reduction, which living cells bring about.)
As a reminder, the IC50 is the point on the concentration scale where inhibition reaches its midpoint. In the case of `COc1cc2c(cc1OC)-c1cc3ccc(OC)c(OC)c3c[n+]1CC2` [PALMATINE CHLORIDE], the midpoint of inhibition, the IC50, lay at 393 µM.
`COc1ccc2cc3[n+](cc2c1)CCc1cc2c(cc1-3)OCO2` came in with an IC50 of 52.7 µM.
The result for `c1ccc2c[n+]3c(cc2c1)-c1cc2c(cc1CC3)OCO2` reads 79.7 µM; that for `COc1cc2cc3[n+](cc2cc1OC)CCc1cc2c(cc1-3)OCO2` [PSEUDOBERBERINE], 467 µM.
Turning to `COc1ccc2c(c1)CC[n+]1cc3cc4c(cc3cc1-2)OCO4`, the IC50 was determined as 46.4 µM.
Regarding `COc1ccc2c(c1)CC[n+]1cc3ccccc3cc1-2`, half-maximal inhibition (IC50) was put at 129 µM.
For the compound `c1c2c(cc3c1OCO3)-c1cc3cc4c(cc3c[n+]1CC2)OCO4`, the IC50 was 57.2 µM.
`COc1ccc2c(c1)CC[n+]1cc3c(OC)c(OC)ccc3cc1-2` came in with an IC50 of 37.9 µM.
`COc1cc2c(cc1OC)-c1cc3c(OC)cccc3c[n+]1CC2`: the IC50 turned out to be 270 µM.
For `COc1cc2c(cc1OC)-c1cc3cccc(OC)c3c[n+]1CC2`, 166 µM corresponded to half-maximal inhibition (IC50).
The compound `COc1cccc2c[n+]3c(cc12)-c1cc2c(cc1CC3)OCO2` gave an IC50 of 118 µM.
For the compound `COc1cc2c(cc1OC)-c1cc3ccccc3c[n+]1CC2`, the 50% inhibitory concentration (IC50) was > 600 µM.
The compound `COc1ccc2c(c1)CC[n+]1cc3cc(OC)c(OC)cc3cc1-2` yielded an IC50 of 83.5 µM.
Take `COc1cc2c(cc1OC)-c1cc3cc(OC)c(OC)cc3c[n+]1CC2`: the IC50 is > 600 µM.
